One assay concerns the target T1, human recombinant COX-2 (Homo sapiens, UniProt P35354).
T1 sequence (P35354 18-604): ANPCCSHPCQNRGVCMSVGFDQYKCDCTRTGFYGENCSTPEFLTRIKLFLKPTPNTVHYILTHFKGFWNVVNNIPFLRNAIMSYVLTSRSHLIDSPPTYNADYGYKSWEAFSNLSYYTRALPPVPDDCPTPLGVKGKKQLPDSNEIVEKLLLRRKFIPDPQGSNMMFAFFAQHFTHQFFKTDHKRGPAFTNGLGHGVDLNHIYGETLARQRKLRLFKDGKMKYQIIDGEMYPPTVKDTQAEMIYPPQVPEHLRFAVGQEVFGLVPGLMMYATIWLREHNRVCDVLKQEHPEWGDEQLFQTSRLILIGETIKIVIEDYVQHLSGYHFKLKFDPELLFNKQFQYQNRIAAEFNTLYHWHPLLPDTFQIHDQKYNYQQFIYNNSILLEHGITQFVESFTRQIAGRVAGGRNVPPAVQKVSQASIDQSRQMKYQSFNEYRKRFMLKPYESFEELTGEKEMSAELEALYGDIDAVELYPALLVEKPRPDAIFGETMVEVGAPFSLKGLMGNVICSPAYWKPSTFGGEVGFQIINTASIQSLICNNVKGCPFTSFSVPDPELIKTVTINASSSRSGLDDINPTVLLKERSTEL
The experiment in a line: COX fluorescent inhibitor screening kit. The assay is classed as biochemical. An outline of the steps: (§1)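 Ovine COX-1 or human recombinant COX-2 with heme and ADHP in 100 mM Tris-HCl, pH 8.0. Test compound from 10 mM DMSO stock, final 2.5–100 μM. Arachidonic acid starts the reaction, 2 min at room temperature. Resorufin read at ex 535/em 590 nm. Percent inhibition vs no-inhibitor control; IC50 from concentration–inhibition curve, triplicate determinations.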

In a further assay the target is T2, ovine COX-1 (Ovis aries, UniProt P05979).
T2 sequence (P05979 25-600): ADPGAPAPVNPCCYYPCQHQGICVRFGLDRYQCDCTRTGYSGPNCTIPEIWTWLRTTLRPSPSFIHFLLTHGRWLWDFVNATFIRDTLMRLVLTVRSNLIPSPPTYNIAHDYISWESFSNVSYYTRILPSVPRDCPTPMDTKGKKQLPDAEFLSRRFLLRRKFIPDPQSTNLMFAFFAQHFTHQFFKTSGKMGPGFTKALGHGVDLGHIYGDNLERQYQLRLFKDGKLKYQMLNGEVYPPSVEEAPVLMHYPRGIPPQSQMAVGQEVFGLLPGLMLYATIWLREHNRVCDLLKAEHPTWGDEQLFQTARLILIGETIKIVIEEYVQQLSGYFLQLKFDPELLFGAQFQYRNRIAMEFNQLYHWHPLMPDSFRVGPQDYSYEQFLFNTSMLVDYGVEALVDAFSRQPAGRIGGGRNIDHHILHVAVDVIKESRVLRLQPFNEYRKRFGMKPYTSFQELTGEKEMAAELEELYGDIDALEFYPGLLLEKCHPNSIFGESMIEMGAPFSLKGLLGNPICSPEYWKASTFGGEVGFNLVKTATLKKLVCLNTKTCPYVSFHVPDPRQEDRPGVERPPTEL
The experiment in a line: COX fluorescent inhibitor screening kit. The assay is classed as biochemical. In outline:
as §1

The structures appear in SMILES notation.

In the case of `CC(=O)OC[C@H]1O[C@@H](OC(C)=O)[C@H](NC(=O)Cc2ccccc2Nc2c(Cl)cccc2Cl)[C@@H](OC(C)=O)[C@@H]1OC(C)=O` [compound 3], the values for the IC50 on human recombinant COX-2 and against ovine COX-1 were < 2.5 µM and 25.5 µM, respectively.
The corresponding values for `CC(=O)OC[C@H]1O[C@@H](OC(C)=O)[C@H](NC(=O)c2ccccc2Nc2cccc(C)c2C)[C@@H](OC(C)=O)[C@@H]1OC(C)=O` [compound 5, 1,3,4,6-Tetra-O-acetyl-2-deoxy-2-(2-((2,3-dimethylphenyl)amino)benzamido)-β-D-glucopyranose] are > 100 µM and < 2.5 µM.
Consider `COc1ccc2c(c1)c(CC(=O)N[C@H]1[C@H](OC(C)=O)O[C@H](COC(C)=O)[C@@H](OC(C)=O)[C@@H]1OC(C)=O)c(C)n2C(=O)c1ccc(Cl)cc1` [compound 4], for which the IC50 on human recombinant COX-2 amounted to 33.6 µM; at ovine COX-1, 24.9 µM.

One may read the IC50 as the concentration that gives 50% inhibition.

The values are drawn from paper PMC8281356 (Chemical biology & drug design, 2021).
